In one series the test system is 4T1 cells. Briefly: MTT cytotoxicity assay. It is filed as cell-based, murine. The following applies: Mus musculus. The essentials: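 4T1 cells grown in 1640 medium with 5% FBS and 1% penicillin/streptomycin at 37 °C, 5% CO2. Seeded at 2000 cells/well for 24 h, then exposed to a range of test concentrations for 48 h or 72 h. Washed twice with cold PBS, given fresh medium plus MTT for 4 h, formazan dissolved in DMSO, A570 read. Inhibition rate calculated relative to untreated control absorbance.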
A general note: Formazan colour is commonly taken as a measure of viable cells.

Series [1] relates to 4T1 cell tumor-bearing xenograft model. Description: In vivo antitumor study and histological evaluation. Further details: species or system female BABL/c mice. The procedure, abridged:
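Orthotopic 4T1 model: 0.1 mL of 4T1 cells (1 × 107 mL−1) injected into the fourth pair of breast pads. At 50–100 mm3 tumours, mice randomised into three groups (n = 6). Killed day 14; heart, liver, lung, spleen, kidney and tumour fixed in 10% formaldehyde for H&E.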

The conditions of series [2]: release medium vs anhydrous ethanol; cited from earlier work.

Regarding `C[C@H]1[C@@H](O)O[C@@H]2O[C@@]3(C)CC[C@H]4[C@H](C)CC[C@@H]1[C@@]24OO3` [DHA-Sol, Dihydroartemisinin], the IC50 – broadly, the concentration needed to halve the response being measured – in the series with 4T1 cells (4T1, 48 h) was found to be 2310 ± 100 nM; in the series on 4T1 cells (4T1, 72 h), 620 ± 20 nM. The molecule further showed a tumor volume in series [1] (after 14 days, i.v. 0.07 mmol DHA kg^−1 on days 1, 3, 5, 7, 9, saline group 3309.68 ± 441.61) of 867.27 ± 117.43 mm^3. Further, the “body weight change versus saline group” value in series [1] (end of the experiment, p > 0.1) is reported as “a significant change in the body weight of rats was not observed”. Also, in series [1] (n = 6 per group, 0.07 mmol DHA kg^−1 i.v. five times), the “survival of mice during the experiment” value is “two mice treated with the DHA-Sol group died during the experiment”. The “stability of DHA in the release medium” value in series [2] was “degraded quickly in the release medium”.

Values taken from paper PMC9053626 (RSC Advances, 2020).
